Usually GI50 stands for the concentration at which growth is held to half of that of the control. The pIC50 is the negative decadic logarithm of the IC50, by convention in mol/L.

The structures appear in SMILES notation. pIC50: −log10 of the molar value. Activity calls are given as the source filed them. The rule behind the calls is not given here. Bounds are passed on as bounds.

We go through one compound from ChEMBL document CHEMBL4052637, “Discovery and Characterization of R/S-N-3-Cyanophenyl-N'-(6-tert-butoxycarbonylamino-3,4-dihydro-2,2-dimethyl-2H-1-benzopyran-4-yl)urea, a New Histone Deacetylase Class III Inhibitor Exerting Antiproliferative Activity against Cancer Cell Lines” (J Med Chem, 2017).

The subject of one assay is SF-539. The assay can be described thus: Growth inhibition of human SF539 cells after 48 hrs by SRB assay. It counts as functional. To be noted: SF-539, 48 h. On the technique in general: Sulforhodamine B stains cellular protein and so reports cell mass.
Another assay relates to U-373MG ATCC. The assay can be described thus: Inhibition of 3D tumor-like growth of human U373 cells assessed as decrease in ATP level at 5 to 10 uM treated for 24 hrs measured after 96 hrs by CellTiter-Glo assay. It is filed as functional, cell-based.
The subject of the next assay is IGROV-1. The assay can be described thus: Growth inhibition of human IGROV1 cells after 48 hrs by SRB assay. It counts as functional. The settings on record: IGROV-1, 48 h.
Assay [1] in a line: Selectivity index, ratio of IC50 for mouse astrocytes to IC50 for human U373 cells.
Assay [2] deals with Hs 683. The assay can be described thus: Inhibition of 3D tumor-like growth of human Hs683 cells assessed as decrease in ATP level at 5 to 10 uM treated for 24 hrs measured after 96 hrs by CellTiter-Glo assay. It is filed as functional, cell-based. Put shortly: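 Spheroids were grown from a starting suspension of 1 × 10^3 cells in 25 μL. Cells were pretreated 24 h with compound, then left untreated for 96 h. Spheroids were harvested and mixed with CellTiter-Glo 3D reagent, shaken 5 min and stabilized 25 min, then luminescence was read. Mean ± SD of three independent experiments.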
On the technique in general: Cellular ATP, detected with luciferase, serves as a proxy for viable cell number.

A further assay concerns BT-549. The assay can be described thus: Growth inhibition of human BT549 cells after 48 hrs by SRB assay. It is filed as functional. The settings on record: BT-549, 48 h.
In a further assay the test system is SNB-75. The assay can be described thus: Growth inhibition of human SNB75 cells after 48 hrs by SRB assay. It is filed as functional. The settings on record: SNB-75, 48 h.
For another assay, the system named is SW1573. In words: Antiproliferative activity against human SW1573 cells after 72 hrs by MTT assay. It is filed as functional, cell-based. Put shortly:
(§1)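 MTT assay: cells in RPMI 1640 with 10% heat-inactivated FCS at 37 °C and 5% CO2 were seeded 24 h before treatment. They were exposed 72 h to compound at 0.01–100 μM, with DMSO as solvent.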

Assay [3] deals with Hs 683. The assay can be described thus: Antitumor activity against CM-Dil fluorescent dye labeled human Hs683 cells xenografted in zebrafish embryo at 5 to 10 uM preincubated with tumor for 30 hrs followed by tumor implantation in zebra fish yolk sac measured after 72 hrs by fluorescence microscopy. It counts as functional, cell-based. Put shortly: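 Cells were pretreated in vitro at 5 or 10 μM for 30 or 36 h and labeled with CM-DiI 2 h before injection. Then 100–200 cells were injected into the yolk sac of wild-type zebrafish 48 h post-fertilization, anesthetized in 0.02% tricaine. Embryos were kept 72 h at 28.5 °C in Danieau solution with 0.003% phenylthiourea, and fluorescence was quantified in eight fish per condition.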
On the technique in general: A xenograft is tissue or cells of one species grown in another, often human tumour cells in immunodeficient mice.

For another assay, the system named is SNB-19. In words: Growth inhibition of human SNB19 cells after 48 hrs by SRB assay. The settings on record: SNB-19, 48 h. It is filed as functional.
The test system of a further assay is UACC-62. The assay can be described thus: Growth inhibition of human UACC62 cells after 48 hrs by SRB assay. It is filed as functional. To be noted: UACC-62, 48 h.
For a further assay, the system named is HCT-116. In words: Antiproliferative activity against human HCT116 cells expressing wild type p53 after 72 hrs by MTT assay. It counts as functional, cell-based. The procedure, abridged: as §1
The test system of assay [4] is Hs 683. The assay can be described thus: Antiproliferative activity against human Hs683 cells transfected with SIRT1/2 siRNA at IC50 for MTT assay after 72 hrs by time-lapse videomicroscopy. It is filed as functional, cell-based.
In assay [5] the test system is Hs 683. The assay can be described thus: Inhibition of spheroid forming capacity of human Hs683 cells assessed as decrease in volume of multicellular tumor spheroids at 5 to 10 uM treated for 24 hrs measured after 96 hrs by bright field microscopic method. It counts as functional, cell-based. Put shortly: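 Spheroids formed from 1 × 10^3 cells in 25 μL. Cells were pretreated 24 h with compound then left untreated 96 h, or untreated spheroids were cultured 96 h with compound. Surface measured from bright-field images; volume in voxels from 3D plots after image segmentation. Mean ± SD of three independent experiments.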

For a further assay, the system named is OVCAR-4. The assay can be described thus: Growth inhibition of human OVCAR4 cells after 48 hrs by SRB assay. It counts as functional. To be noted: OVCAR-4, 48 h.
Another assay relates to RPMI-8226. The assay can be described thus: Growth inhibition of human RPMI8226 cells after 48 hrs by SRB assay. It counts as functional. To be noted: RPMI-8226, 48 h.
For assay [6], the target named is T1, NAD-dependent protein deacetylase sirtuin-1 (Homo sapiens, UniProt Q96EB6).
T1 sequence (Q96EB6 whole entry): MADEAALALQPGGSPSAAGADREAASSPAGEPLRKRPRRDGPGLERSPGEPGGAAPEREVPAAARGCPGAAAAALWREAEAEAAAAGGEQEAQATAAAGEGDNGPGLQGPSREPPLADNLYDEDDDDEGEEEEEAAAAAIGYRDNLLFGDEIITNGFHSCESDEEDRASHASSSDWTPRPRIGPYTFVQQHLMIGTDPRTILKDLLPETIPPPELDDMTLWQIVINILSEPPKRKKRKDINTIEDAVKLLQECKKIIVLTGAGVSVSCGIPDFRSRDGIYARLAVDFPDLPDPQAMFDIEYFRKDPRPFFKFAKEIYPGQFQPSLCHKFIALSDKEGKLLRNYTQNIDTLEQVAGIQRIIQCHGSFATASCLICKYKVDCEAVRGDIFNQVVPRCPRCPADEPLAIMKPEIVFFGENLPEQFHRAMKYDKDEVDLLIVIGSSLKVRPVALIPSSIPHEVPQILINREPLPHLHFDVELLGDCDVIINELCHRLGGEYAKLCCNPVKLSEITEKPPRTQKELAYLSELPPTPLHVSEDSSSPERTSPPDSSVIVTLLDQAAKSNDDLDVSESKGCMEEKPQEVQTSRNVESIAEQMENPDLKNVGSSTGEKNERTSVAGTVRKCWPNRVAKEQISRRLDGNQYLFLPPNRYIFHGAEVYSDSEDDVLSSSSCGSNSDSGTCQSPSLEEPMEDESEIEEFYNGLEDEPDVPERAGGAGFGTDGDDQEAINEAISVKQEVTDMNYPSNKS
The assay can be described thus: Inhibition of N-terminal His-tagged recombinant human SIRT-1 expressed in Escherichia coli using Fluor-de-Lys-SIRT1 as substrate after 15 mins by fluorescence assay.

Assay [7] has as its target Histone deacetylase 8 (Homo sapiens) (UniProt Q9BY41). In words: Inhibition of recombinant human HDAC8 expressed in Escherichia coli at 0.1 to 100 uM using Fluor-de-Lys-HDAC8 as substrate after 15 mins by fluorescence assay.
For a further assay, the system named is KB 3-1. In words: Antiproliferative activity against human KB-3-1 cells after 72 hrs by MTT assay. It counts as functional, cell-based. Put shortly:
as §1

The test system of the next assay is NCI-H322M. The assay can be described thus: Growth inhibition of human NCI-H322M cells after 48 hrs by SRB assay. It counts as functional.

Chain of Histone deacetylase 8 (Homo sapiens) (Q9BY41 whole entry): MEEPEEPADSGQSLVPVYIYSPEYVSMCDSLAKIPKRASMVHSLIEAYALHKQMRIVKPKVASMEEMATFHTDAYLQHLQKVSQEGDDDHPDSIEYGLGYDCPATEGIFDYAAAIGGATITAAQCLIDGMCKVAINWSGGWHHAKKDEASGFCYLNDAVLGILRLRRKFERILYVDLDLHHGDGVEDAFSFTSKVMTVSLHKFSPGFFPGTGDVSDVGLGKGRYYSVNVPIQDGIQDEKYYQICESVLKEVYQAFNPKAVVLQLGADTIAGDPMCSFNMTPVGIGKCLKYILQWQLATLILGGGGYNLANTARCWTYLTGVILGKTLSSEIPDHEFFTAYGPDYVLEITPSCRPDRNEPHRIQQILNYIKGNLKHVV

Turning to `CC(C)(C)OC(=O)Nc1ccc2c(c1)C(NC(=O)Nc1cccc(C#N)c1)CC(C)(C)O2` (stereo not given), the GI50 in the assay on SF-539 was 6.61 µM; in the assay on IGROV-1 it was 6.31 µM; in the assay with BT-549, 3.8 µM; in the assay on SNB-75, 5.89 µM; in the assay with SNB-19, 3.72 µM; with UACC-62 it was 1 µM. Moreover, the GI50 in the assay on OVCAR-4 was 1.78 µM; with RPMI-8226, 1.62 µM; with NCI-H322M, 21.9 µM. Moreover, the inhibition result in the assay on U-373MG ATCC, in the assay with Hs 683 [2] and in the assay with Hs 683 [5] was “Active” each time. Moreover, the “Ratio IC50” value in [1] is given as above 10. Moreover, the outcome with SW1573, with Hs 683 [3], with HCT-116, in the assay with Hs 683 [4] and in the assay with KB 3-1 was Active. The pIC50 in assay [6] was 5.21. For the same compound, the inhibition result in assay [7] was “inactive”.
